# Published values from different studies.
# Target: Casein kinase II subunit alpha' (CSNK2A2, Homo sapiens, UniProt P19784)
Compound,effect on,action,technique,tested at,measurement,value
CCS(=O)(=O)c1cc2cc(C[C@](O)(CC(C)(C)c3ccc(F)cc3C(N)=O)C(F)(F)F)[nH]c2cn1,cell-free assay,,competition with immobilised ligand,1 µM,remaining binding,92%
COc1cc(Cl)c(C(=O)N[C@@H](CN[C@H]2CC[C@@H](N)CC2)Cc2ccc(C#N)cc2)cc1-c1ccc(CN[C@H](C)c2ccc(C)cc2)o1,enzyme activity,inhibitor,,1 µM,remaining activity,106%
CCN(CC)CCNC(=O)c1c(C)[nH]c(/C=C2\C(=O)Nc3ccc(F)cc32)c1C,enzyme activity,inhibitor,,0.3 µM,inhibition,-22%
O=C1NC(=O)c2cc(Nc3ccc(F)cc3)c(Nc3ccc(F)cc3)cc21,cell-free assay,inhibitor,,0.5 µM,remaining signal,104%
Cc1ccc(NC(=O)c2ccc(C)c(C(F)(F)F)c2)cc1C#Cc1nn(C2CCC(O)CC2)c2ncnc(N)c12 (stereo not drawn),cell-free assay,inhibitor,,10 µM,remaining signal,92%
CC(C)(C)c1nc2c(s1)c1nc(N)ncc1c1ccc(NS(=O)(=O)c3c(F)cccc3F)c(F)c12,enzyme activity,inhibitor,radiometric,1 µM,remaining activity,94%
O=C1Nc2ccc(Cl)cc2C1=Cc1cc(Cl)c(O)c(Cl)c1,cell-free assay,,,0.5 µM,remaining signal,33.3%
CN(C)C(=O)Cn1cc(-c2nc([C@@](C)(c3ccc(-c4cnc(N)nc4)cc3)C3CC3)no2)cn1,cell-free assay,,competition with immobilised ligand,1 µM,remaining binding,90%
CCCOc1ccc(OC)c(F)c1C(=O)c1ccc(C(=O)N[C@@H]2CNC[C@H]2NC(=O)c2ccc3[nH]ncc3c2)cc1,enzyme activity,inhibitor,,10 µM,remaining activity,93%
Nc1ncnc2occ(-c3ccc(NC(=O)Nc4cc(C(F)(F)F)ccc4F)cc3)c12,enzyme activity,inhibitor,,20 µM,remaining activity,41%
Cc1ccc(Nc2nccc(N(C)c3ccc4c(C)n(C)nc4c3)n2)cc1S(N)(=O)=O,enzyme activity,inhibitor,,0.3 µM,inhibition,-13%
O=C(Nc1cnn(-c2csc(C(=O)NC3COC3)c2)c1)Nc1c(F)cccc1Cl,enzyme activity,inhibitor,,5 µM,remaining activity,96.6%
CNC(=O)c1cc(Oc2ccc(NC(=O)Nc3ccc(Cl)c(C(F)(F)F)c3)cc2)ccn1,enzyme activity,inhibitor,,10 µM,inhibition,-30%
COc1cc2ncnc(Nc3ccc(Oc4ccccc4)c(C)c3C)c2cc1OC,enzyme activity,inhibitor,,1 µM,inhibition,-1%
O=C(Nc1cccnn1)N1CCC(=Cc2cccc(Oc3ccc(C(F)(F)F)cn3)c2)CC1,cell-free assay,,competition with immobilised ligand,1 µM,remaining binding,100%
CC(C)c1ccc(NC(=O)c2cccs2)c(-c2nc3ccccc3[nH]c2=O)c1,enzyme activity,inhibitor,,1 µM,activity vs control,121%
COc1ccc2c(O[C@@H]3C[C@H]4C(=O)N[C@]5(C(=O)O)CC5/C=C\CCCCC[C@H](NC(=O)OC5CCCC5)C(=O)N4C3)cc(-c3csc(NC(=O)C(C)C)n3)nc2c1C (stereo partly drawn),cell-free assay,,competition with immobilised ligand,1 µM,remaining binding,100%
Cn1cnc(Br)c1C1=CN(c2ncnc3[nH]cnc23)CCS1,enzyme activity,inhibitor,radiometric,2 µM,inhibition,46.5%
CC(=O)C1=C(C)N(c2cccc(C(F)(F)F)c2)C(=O)N[C@@H]1c1ccc(C#N)nc1,cell-free assay,,competition with immobilised ligand,1 µM,remaining binding,75.7%
COc1cccc2c(NCc3ccccc3)nc(-n3c(N)nc4ccccc43)nc12,target engagement in cells,inhibitor,chemoproteomics,20 mM,inhibition,-11.7%
CNCc1ccccc1-c1csc([C@@H](C)Nc2nc(C)nc3cc(OC)c(OC)cc23)c1,cell-free assay,,competition with immobilised ligand,1 µM,remaining binding,100%
C=CC(=O)Nc1cc(Nc2nccc(Nc3cc(Cl)c(F)cc3C(C)(C)O)n2)c(OC)cc1N1CC[C@@H](N(C)C)C1,enzyme activity,inhibitor,,1 µM,inhibition,-6%
O=C(NC[C@@H]1[C@H]2CN(C(=O)OCc3cc(C(F)(F)F)cc(C(F)(F)F)c3)C[C@@H]12)c1ccc2[nH]nnc2c1,cell-free assay,,competition with immobilised ligand,1 µM,remaining binding,92%
CCCCNc1ncc2c(-c3ccc(F)cc3)nn(C[C@H]3CC[C@H](N)CC3)c2n1,target engagement in cells,inhibitor,chemoproteomics,20 mM,inhibition,-43.5%
